Assay results as given in ChEMBL document CHEMBL3351291, “Lajollamycins, nitro group-bearing spiro-β-lactone-γ-lactams obtained from a marine-derived Streptomyces sp” (J Nat Prod, 2014).
Calls of active or inactive are those of the source. The calls are words filed in the database; no cut-off is given here.

How the values were obtained:
Staphylococcus aureus = experiment: Antibacterial activity against Staphylococcus aureus ATCC 6538p; format: functional
Bacillus subtilis = experiment: Antibacterial activity against Bacillus subtilis ATCC 6633; format: functional
Kocuria rhizophila = experiment: Antibacterial activity against Kocuria rhizophila NBRC 12708; format: functional
Salmonella enterica = experiment: Antibacterial activity against Salmonella enterica ATCC 14028; format: functional
Proteus hauseri = experiment: Antibacterial activity against Proteus hauseri NBRC 3851; format: functional
Escherichia coli = experiment: Antibacterial activity against Escherichia coli ATCC 35270; format: functional
A549 = experiment: Cytotoxicity against human A549 cells; format: functional, cell-based
[1] = Cytotoxicity against human HCT116 cells; format: functional, cell-based; details: HCT-116
[2] = Cytotoxicity against human SNU638 cells; format: functional, cell-based; details: SNU-638
K562 = experiment: Cytotoxicity against human K562 cells; format: functional, cell-based
[3] = Cytotoxicity against human SKHEP1 cells; format: functional, cell-based; details: SK-HEP1
MDA-MB-231 = experiment: Cytotoxicity against human MDA-MB-231 cells; format: functional, cell-based
Candida albicans = experiment: Antifungal activity against Candida albicans; format: functional, organism-based
Aspergillus fumigatus = experiment: Antifungal activity against Aspergillus fumigatus; format: functional, organism-based
[4] = Inhibition of Candida albicans isocitrate lyase using isocitrate substrate
Procedure, shortened: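 Recombinant ICL at 2.5 μg/mL in 20 mM sodium phosphate buffer, pH 7.0, with 1.27 mM threo-DL(+)-isocitrate, 3.75 mM MgCl2 and 4.1 mM phenylhydrazine. Reaction started on substrate addition, with or without inhibitor in DMSO (0.5% final). After 30 min at 37 °C, glyoxylate phenylhydrazone was read at 324 nm. Percent inhibition was taken against an inhibitor-free control, with 3-nitropropionic acid as positive control.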

SMILES	MIC (Staphylococcus aureus) [µg/mL]	MIC (Bacillus subtilis) [µg/mL]	MIC (Kocuria rhizophila) [µg/mL]	MIC (Salmonella enterica) [µg/mL]	MIC (Proteus hauseri) [µg/mL]	MIC (Escherichia coli) [µg/mL]	IC50 (A549) [µM]	IC50 [1] [µM]	IC50 [2] [µM]	IC50 (K562) [µM]	IC50 [3] [µM]	IC50 (MDA-MB-231) [µM]	Activity (Candida albicans)	Activity (Aspergillus fumigatus)	IC50 ([4]; read-out: IC50) [µM]	IC50 [4] [µg/mL]
COC(CC(C)C(O)/C=C/C=C/CNC(=O)C(C)(C)C(O)\C(C)=C/C=C\C=C\C(C)=C(/C)[N+](=O)[O-])C1(O)C(C)C(=O)N(C)C12C(=O)OC2C (stereo unspecified) [LAJOLLAMYCIN]	> 128	> 128	> 128	> 128	> 128	> 128	> 100	> 100	> 100	> 100	> 100	> 100	inactive	inactive	42	
CO[C@@H](C[C@@H](C)[C@@H](O)/C=C/C=C/CNC(=O)C(C)(C)[C@H](O)/C(C)=C/C=C/C=C/C(C)=C(\C)[N+](=O)[O-])[C@]1(O)[C@@H](C)C(=O)N(C)[C@@]12COC2=O	> 128	> 128	> 128	> 128	> 128	> 128	> 100	> 100	> 100	> 100	> 100	> 100	inactive	inactive	40	
CO[C@@H](C[C@@H](C)[C@@H](O)/C=C/C=C/CNC(=O)C(C)(C)[C@H](O)/C(C)=C/C=C/C=C/C(C)=C(\C)[N+](=O)[O-])[C@]1(O)[C@@H](C)C(=O)N(C)[C@]12C(=O)O[C@@H]2C	> 128	> 128	> 128	> 128	> 128	> 128	> 100	> 100	> 100	> 100	> 100	> 100	inactive	inactive	50	
CO[C@@H](C[C@@H](C)[C@@H](O)/C=C/C=C/CNC(=O)C(C)(C)[C@H](O)\C(C)=C/C=C/C=C/C(C)=C(\C)[N+](=O)[O-])[C@]1(O)[C@@H](C)C(=O)N(C)[C@]12C(=O)O[C@@H]2C	> 128	> 128	> 128	> 128	> 128	> 128	> 100	> 100	> 100	> 100	> 100	> 100	inactive	inactive	120	
O=C(O)CC[N+](=O)[O-]																4.2
